In experiment [1] the test system is Mus musculus. Put plainly: Survivors at day D30 when a dose of 20 mg/kg administered intravenously to L1210 leukemia mice model. Format: functional. The following applies: route intravenous.
Experiment [2] has as its system Mus musculus. Put plainly: Survivors at day D32 when a dose of 50 mg/kg administered intravenously to mice (C38 adenocarcinoma cell lines) when tested in 10 mice. Format: functional. The following applies: route intravenous. The gist of the method:
(§1)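 Hybrid BDF1 mice, 10 per test, were implanted sc with a standard 3-mm³ fragment of C38 colon adenocarcinoma. Drug was given iv either on D1 alone or on D2 and D9. Animals were followed per NCI (Geran) protocol.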

The test system of experiment [3] is Mus musculus. Put plainly: Survivors at day D32 when a dose of 25 mg/kg administered intravenously to mice (C38 adenocarcinoma cell lines) when tested in 10 mice. The following applies: route intravenous. The class given is functional. The gist of the method:
as §1

In experiment [4] the test system is Mus musculus. Briefly: Weight change in g when a dose of 5 mg/kg administered intraperitoneally to P388 leukemia infected mice. Format: functional. As to conditions: route intraperitoneal. The gist of the method:
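P388 model with a single ip dose. Mice (10 per group) were inoculated ip at D0 with 10^6 P388 cells and given one ip drug dose at D1. Body-weight change (g), median survival day, T/C and survivors at D30 were recorded.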

Experiment [5] deals with Mus musculus. Put plainly: Survivors at day 30 when a dose of 50 mg/kg administered intravenously to P388 (iv) to L1210 leukemia mice model. Format: functional.
The test system of experiment [6] is Mus musculus. Briefly: Median tumoral volume in C38 adenocarcinoma model when a dose of 50 mg/kg administered intravenously on D1 to mice. The following applies: route intravenous. The class given is functional. The method, boiled down: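 Geran protocol in hybrid BDF1 mice, 10 per test, implanted sc with a standard 3-mm³ fragment of C38 colon adenocarcinoma. Drug was given iv at the stated doses on D1, or on D2 + D9, and tumor growth was followed.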

The test system of experiment [7] is Mus musculus. Put plainly: Median survival day in P388 cell line when a dose of 100 mg/kg administered intravenously to mice. The following applies: route intravenous. Format: functional. The gist of the method:
(§2)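 P388 leukaemia in CDF1 hybrid mice, 10 per group. At D0, 10^6 viable cells were inoculated ip, followed by a single iv dose on D1. Weight change, median survival day, T/C (treated/control median survival × 100) and survivors at D30 were recorded.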

The subject of experiment [8] is Mus musculus. Put plainly: […] in C38 adenocarcinoma cell line when a dose of 25 mg/kg administered intravenously in mice. Format: functional, MC-38. As to conditions: route intravenous. The gist of the method: (§3)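 C38 colon adenocarcinoma in hybrid BD F1 mice, 10 per test. A standard 3-mm³ tumour fragment was implanted sc. Drugs were given iv at the stated doses on D1 or on D2 + D9, following the Geran et al. NCI protocol.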

Experiment [9] relates to Mus musculus. Put plainly: Survivors at day 30 when a dose of 5 mg/kg administered to P388 leukemia infected when tested in 10 mice. Format: functional.
The subject of experiment [10] is Mus musculus. Briefly: Median survival day of P388 leukemia infected mice, when a dose of 10 mg/kg administered intraperitoneally. The following applies: route intraperitoneal. Format: functional. The gist of the method: (§4)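 P388 leukaemia in CDF1 hybrid mice, 10 per group. At D0, 10^6 viable cells were inoculated ip, followed by a single ip dose of drug in distilled water on D1. Weight change, median survival day, T/C (treated/control median survival × 100) and survivors at D30 were recorded. Controls were 20 mice.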

Experiment [11] relates to Mus musculus. Put plainly: Median survival day in B16 melanoma cell line when a dose of 2.5 mg/kg administered intraperitoneally to mice. Format: functional. The following applies: route intraperitoneal. The method, boiled down: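 B16 melanoma in hybrid BD F1 mice. At D0 each mouse was inoculated ip with 0.5 mL of homogenate made from 1 g of tumour in 10 mL of physiological serum. Compounds were given ip daily at the stated doses for 9 days (D1-9), with cis-platinum 0.5 mg/kg under the same schedule as positive control.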

For experiment [12], the system named is Mus musculus. Put plainly: Survivors at day 60 when a dose of 10 mg/kg to B16 melanoma infected mice; 4/10. Format: functional.
In experiment [13] the test system is Mus musculus. Put plainly: Antitumor activity against P388 cells at a dose of 40 mg/kg administered intraperitoneally P388 Leukemia model. Format: functional. As to conditions: route intraperitoneal. The method, boiled down:
(§5)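 Mice were inoculated ip with 10^6 P388 leukemia cells at D0, then given a single ip drug dose on D1. Weight change was recorded. T/C % = median survival day of treated / controls × 100; survivors counted at D30; 10 mice per dose group, 20 controls.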

Experiment [14] concerns Mus musculus. Briefly: Antitumor activity against P388 leukemia in mice at a dose of 30 mg/kg administered intraperitoneally for 5 days. The class given is functional, organism-based. Set-up: dose 30 mg/kg. The gist of the method:
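CDF1 hybrid male or female mice, 10 per group, were inoculated ip on day 0 with 10^6 viable P388 leukemia cells. Drug in distilled water was given ip (0.1 mL/10 g body weight) daily on days 1-5, with vehicle, 5-fluorouracil and BD 84 controls given the same way. T/C = median survival of treated/controls × 100; T/C > 128% counted as significant.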

The test system of experiment [15] is Mus musculus. Briefly: Weight change in g when a dose of 2.5 mg/kg administered intraperitoneally in B-16 melanoma infected mice. Format: functional. The following applies: route intraperitoneal. The method, boiled down: (§6)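 Hybrid BDF1 mice were inoculated ip at D0 with 0.5 mL of B16 melanoma homogenate (1 g tumor in 10 mL physiological serum). Drug was given ip daily on days 1-9, with cis-platinum 0.5 mg/kg as positive control on the same schedule.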

In experiment [16] the test system is Mus musculus. Put plainly: Survivors at day 30 when a dose of 40 mg/kg to P388 leukemia model; 0/10. The class given is functional.
The subject of experiment [17] is Mus musculus. Put plainly: Median survival day in P388 leukemia model when a dose of 80 mg/kg administered intraperitoneally. As to conditions: route intraperitoneal. The class given is functional. The gist of the method:
as §4

Experiment [18] has as its system Mus musculus. Put plainly: Survivors at day 60 when a dose of 1.25 mg/kg to B16 melanoma infected mice; 0/10.
The subject of experiment [19] is Mus musculus. Put plainly: Survivors at day D32 when a dose of 50 mg/kg administered intravenously to C38 adenocarcinoma mice models; 10/10. The class given is functional. The following applies: route intravenous. The gist of the method: as §1
Experiment [20] relates to Mus musculus. Briefly: Antitumor activity against P388 cells at a dose of 80 mg/kg administered intraperitoneally to P388 leukemia model. The class given is functional. As to conditions: dose 40 mg/kg; route intraperitoneal; in the assay text read “40 mg/kg” for “80 mg/kg”. The gist of the method:
as §5

Experiment [21] relates to Mus musculus. Briefly: Weight change in g when a dose of 2.5 mg/kg administered intraperitoneally B16 melanoma infected mice. As to conditions: route intraperitoneal. Format: functional. The gist of the method:
as §6

Experiment [22] has as its system Mus musculus. Put plainly: […] in C38 adenocarcinoma cell line when a dose of 50 mg/kg administered intravenously to mice. Format: functional, MC-38. As to conditions: route intravenous. The method, boiled down:
as §3

Experiment [23] relates to Mus musculus. Briefly: Survivors at day D30 when a dose of 40 mg/kg administered intravenously to L1210 leukemia mice model; 0/10. The following applies: route intravenous. The class given is functional.
Experiment [24] relates to Mus musculus. Put plainly: Survivors at day 30 when a dose of 5 mg/kg to P388 leukemia model; 0/10. Format: functional.
Experiment [25] relates to Mus musculus. Briefly: Survivors at day 30 when a dose of 100 mg/kg administered intravenously to P388 leukemia mice model; 1/10. The class given is functional. The following applies: route intravenous. The gist of the method:
as §2

The test system of experiment [26] is Mus musculus. Briefly: Weight change in g when a dose of 40 mg/kg administered intraperitoneally to P388 leukemia model. The following applies: route intraperitoneal.
The subject of experiment [27] is Mus musculus. Put plainly: Weight change in g when a dose of 5 mg/kg administered intraperitoneally B16 melanoma infected mice. The class given is functional. As to conditions: route intraperitoneal. The method, boiled down:
as §6

Experiment [28] relates to Mus musculus. Put plainly: […] in C38 adenocarcinoma cell line when a dose of 75 mg/kg administered intravenously to mice. As to conditions: route intravenous. The class given is functional, MC-38. The method, boiled down: as §3
Experiment [29] has as its system Mus musculus. Briefly: Survivors at day D38 when a dose of 100 mg/kg administered intravenously to C38 adenocarcinoma cell lines on D1 to mice; 10/10. The class given is functional, MC-38. The following applies: route intravenous. The gist of the method: as §1
Experiment [30] has as its system Mus musculus. Put plainly: Survivors at day 60 when a dose of 2.5 mg/kg to B16 melanoma infected mice; 0/10.

With `Cc1cnc(NCCCN(C)C)c2c3cc(O)ccc3n(C)c12`, the Survivors in the experiment with Mus musculus [1] was determined as 0; with Mus musculus [2], 10; in the experiment with Mus musculus [3], 10; in the experiment on Mus musculus [5] it was 1; with Mus musculus [9], 0. Further, the Weight change with Mus musculus [4] is -1.2 g. Besides, the figures for the Median tumoral volume in the experiment on Mus musculus [6] and in the experiment with Mus musculus [8] were 2.73 cm*3 and 0 cm*3, respectively. Moreover, the values for the Median survival day with Mus musculus [7] and with Mus musculus [10] were 25.75 and 19, respectively.

A word on the T/C: it is the result in the treated group divided by that in the control group, in per cent. As for `CCN(CC)CCCNc1[nH]cc(C)c2nc3ccc(O)cc3c1-2`, the Median survival day with Mus musculus [11] is given as 34; with Mus musculus [17] it was 2.3. Also, the Survivors was 4 in the experiment on Mus musculus [12] and 0 with Mus musculus [16]. In addition, the results for the T/C in the experiment with Mus musculus [13] and with Mus musculus [14] were 136% and “Toxic”, respectively. In the experiment on Mus musculus [15], this molecule had a Weight change of 3.6 g.

Regarding `CCN(CC)CCCNc1ncc(C)c2c1c1cc(O)ccc1n2C`, the Survivors stood at 0 in the experiment on Mus musculus [18]; 10 with Mus musculus [19]; 0 with Mus musculus [23]; 0 in the experiment on Mus musculus [24]; 1 in the experiment with Mus musculus [25]; 10 in the experiment with Mus musculus [29]. In the experiment on Mus musculus [30], the Survivors is on record as 0. In addition, the T/C with Mus musculus [20] came to 202%. The values for the Weight change with Mus musculus [21], in the experiment with Mus musculus [26] and in the experiment on Mus musculus [27] were 0.6 g, -5.2 g and 0.2 g, respectively. Besides, the Median tumoral volume with Mus musculus [22] was 1.38 cm*3; in the experiment with Mus musculus [28], 0.97 cm*3.

The values are drawn from ChEMBL document CHEMBL1124035, “1-Amino-substituted 4-methyl-5H-pyrido[4,3-b]indoles (gamma-carbolines) as tricyclic analogues of ellipticines: a new class of antineoplastic agents” (1988).
